Experimental data: ChEMBL document CHEMBL1142406, “2-Heteroarylimino-5-benzylidene-4-thiazolidinones analogues of 2-thiazolylimino-5-benzylidene-4-thiazolidinones with antimicrobial activity: synthesis and structure-activity relationship” (2008)
≈ marks a conversion by molar mass, not a printed value. Calls of active or inactive are those of the source. The rule behind the calls is not given here.

Assays:
Staphylococcus aureus [1] = test: Antimicrobial activity against Staphylococcus aureus ATCC 25923 by broth dilution technique; format: functional
Procedure, shortened: (§1)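 Broth dilution in Mueller Hinton Broth. Compounds are dissolved in DMSO (never above 1% v/v final) and serially diluted. MIC is the lowest concentration giving complete growth inhibition.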

Staphylococcus aureus [2] = test: Antimicrobial activity against penicillin-resistant Staphylococcus aureus by broth dilution technique; format: functional
Procedure, shortened: (§2)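 Broth dilution in Mueller Hinton Broth with compounds predissolved in DMSO (at most 1% v/v). Final concentrations ranged from 100 to 0.0015, and the inoculum was 5.10⁴ bacteria/mL. Plates were incubated at 37 °C for 24 h. MIC was taken as the lowest concentration giving complete growth inhibition.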

[3] = system: Staphylococcus epidermidis; test: Antimicrobial activity against Staphylococcus epidermidis ATCC 12228 by broth dilution technique
Haemophilus influenzae = test: Antimicrobial activity against Haemophilus influenzae by broth dilution technique; format: functional
Procedure, shortened: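 Haemophilus Test Medium broth dilution. Compounds in DMSO are added to final dilutions, with DMSO at most 1% v/v. MIC is the lowest concentration completely inhibiting growth.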

Bacillus thuringiensis = test: Antimicrobial activity against Bacillus thuringiensis var. kurstaki BGSC 4D1 by broth dilution technique; format: functional; conditions: serovar kurstaki; procedure, shortened: as §1
Enterococcus faecium = test: Antimicrobial activity against Streptococcus faecium by broth dilution technique; format: functional; procedure, shortened: as §1
Aspergillus niger = test: Antimicrobial activity against Aspergillus niger ATCC 6275 upto 100 ug/ml by broth dilution technique; format: functional, organism-based
Procedure, shortened: (§3)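 Fungi are tested by Sabouraud Liquid Medium dilution. Compounds are in DMSO, with DMSO at most 1% v/v final. Inoculum is 1×10³ fungi/mL, incubated 48 h at 30 °C. MIC is the lowest concentration completely inhibiting growth. For MFC, 100 µL of clear mixtures is subcultured into 1 mL fresh medium and read after 48 h at 30 °C.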

Streptococcus pyogenes = test: Antimicrobial activity against Streptococcus pyogenes by broth dilution technique; format: functional
Procedure, shortened: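 Tryptose Phosphate Broth dilution. Compounds are dissolved in DMSO, with DMSO at most 1% v/v final. MIC is taken as the lowest concentration with complete growth inhibition.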

Micrococcus luteus = test: Antimicrobial activity against Sarcina lutea by broth dilution technique; format: functional; procedure, shortened: as §1
Escherichia coli = test: Antimicrobial activity against Escherichia coli SPA27 upto 100 ug/ml by broth dilution technique; format: functional, organism-based; procedure, shortened: as §1
Priestia megaterium = test: Antimicrobial activity against Bacillus megaterium by broth dilution technique; format: functional; procedure, shortened: as §1
Bacillus subtilis = test: Antimicrobial activity against Bacillus subtilis ATCC 6633 by broth dilution technique; format: functional; procedure, shortened: as §1
[4] = system: Staphylococcus haemolyticus; test: Antimicrobial activity against Staphylococcus haemolyticus by broth dilution technique; format: functional; procedure, shortened: as §1
Candida tropicalis = test: Antimicrobial activity against Candida tropicalis ATCC 1369 upto 100 ug/ml by broth dilution technique; format: functional, organism-based; procedure, shortened: as §3
[5] = system: Staphylococcus epidermidis; test: Antimicrobial activity against penicillin-resistant Staphylococcus epidermidis by broth dilution technique; format: functional; procedure, shortened: as §2
Enterococcus faecalis = test: Antimicrobial activity against Streptococcus faecalis by broth dilution technique; format: functional; procedure, shortened: as §1
Saccharomyces cerevisiae = test: Antimicrobial activity against Saccharomyces cerevisiae ATCC 9763 upto 100 ug/ml by broth dilution technique; format: functional, organism-based; procedure, shortened: as §3
Streptococcus agalactiae = test: Antimicrobial activity against Streptococcus agalactiae by broth dilution technique; format: functional; procedure, shortened: as §1

SMILES | MIC (Staphylococcus aureus [1]) [mg/L] | MIC (Staphylococcus aureus [2]) [mg/L] | MIC [3] [mg/L] | MIC (Haemophilus influenzae) [mg/L] | MIC (Bacillus thuringiensis) [mg/L] | MIC (Enterococcus faecium) [mg/L] | Activity (Aspergillus niger) | MIC (Streptococcus pyogenes) [mg/L] | MIC (Micrococcus luteus) [mg/L] | Activity (Escherichia coli) | MIC (Priestia megaterium) [mg/L] | MIC (Bacillus subtilis) [mg/L] | MIC [4] [mg/L] | Activity (Candida tropicalis) | MIC [5] [mg/L] | MIC (Enterococcus faecalis) [mg/L] | Activity (Saccharomyces cerevisiae) | MIC (Streptococcus agalactiae) [mg/L]
O=C1N/C(=N\c2nccs2)S/C1=C\c1ccc([N+](=O)[O-])cc1 | 3 (≈ 9.03 µM) | 1.5 (≈ 4.51 µM) | 6 (≈ 18.1 µM) | 0.3 (≈ 0.903 µM) | 1.5 (≈ 4.51 µM) | > 100 | inactive | > 100 | 3 (≈ 9.03 µM) | inactive | 0.7 (≈ 2.11 µM) | 1.5 (≈ 4.51 µM) | 6 (≈ 18.1 µM) | inactive | 6 (≈ 18.1 µM) | > 100 | inactive | 1.5 (≈ 4.51 µM)
O=C1N/C(=N\c2nccs2)S/C1=C\c1cccc(Cl)c1 | 1.5 (≈ 4.66 µM) | 0.7 (≈ 2.18 µM) | 1.5 (≈ 4.66 µM) | 0.3 (≈ 0.932 µM) | 1.5 (≈ 4.66 µM) | 3 (≈ 9.32 µM) | inactive | 12 (≈ 37.3 µM) | 1.5 (≈ 4.66 µM) | inactive | 0.15 (≈ 0.466 µM) | 0.3 (≈ 0.932 µM) | 3 (≈ 9.32 µM) | inactive | 1.5 (≈ 4.66 µM) | 50 (≈ 155 µM) | inactive | 1.5 (≈ 4.66 µM)
COc1ccc(/C=C2\S/C(=N/c3nccs3)NC2=O)cc1 | 12 (≈ 37.8 µM) | 3 (≈ 9.45 µM) | 6 (≈ 18.9 µM) | 0.3 (≈ 0.945 µM) | 3 (≈ 9.45 µM) | > 100 | inactive | 12 (≈ 37.8 µM) | 6 (≈ 18.9 µM) | inactive | 1.5 (≈ 4.73 µM) | 1.5 (≈ 4.73 µM) | 12 (≈ 37.8 µM) | inactive | 12 (≈ 37.8 µM) | > 100 | inactive | 3 (≈ 9.45 µM)
O=C1N/C(=N/c2nsc3ccccc23)S/C1=C\c1ccccc1 | > 100 |  |  | > 100 |  |  | inactive |  |  | inactive |  | > 100 |  | inactive |  |  | inactive | 
O=C1N/C(=N\c2nc3ccccc3s2)S/C1=C\c1ccccc1Cl | 12 (≈ 32.3 µM) | 12 (≈ 32.3 µM) | 12 (≈ 32.3 µM) | > 100 | 12 (≈ 32.3 µM) | > 100 | inactive | 25 (≈ 67.2 µM) | 12 (≈ 32.3 µM) | inactive | 12 (≈ 32.3 µM) | 12 (≈ 32.3 µM) | > 100 | inactive | 25 (≈ 67.2 µM) | > 100 | inactive | > 100
O=C1N/C(=N\c2nccs2)S/C1=C\c1ccccc1 | 3 (≈ 10.4 µM) | 25 (≈ 87 µM) | 6 (≈ 20.9 µM) | 0.7 (≈ 2.44 µM) | 3 (≈ 10.4 µM) | 25 (≈ 87 µM) | inactive | > 100 | 3 (≈ 10.4 µM) | inactive | 0.7 (≈ 2.44 µM) | 0.7 (≈ 2.44 µM) | 6 (≈ 20.9 µM) | inactive | 50 (≈ 174 µM) | 25 (≈ 87 µM) | inactive | 3 (≈ 10.4 µM)
COc1cc(/C=C2\S/C(=N/c3nc4ccccc4s3)NC2=O)ccc1O | 6 (≈ 15.6 µM) | 6 (≈ 15.6 µM) | 6 (≈ 15.6 µM) | > 100 | 6 (≈ 15.6 µM) | > 100 | inactive | > 100 | 12 (≈ 31.3 µM) | inactive | 12 (≈ 31.3 µM) | > 100 | > 100 | inactive | 12 (≈ 31.3 µM) | > 100 | inactive | > 100
O=C1CSC(Nc2nccs2)=N1 | > 100 |  |  | 1.5 (≈ 7.53 µM) |  |  | inactive |  |  | inactive |  | 50 (≈ 251 µM) |  | inactive |  |  | inactive | 
COc1cc(/C=C2\S/C(=N\c3nsc4ccccc34)NC2=O)ccc1O | > 100 |  |  | > 100 |  |  | inactive |  |  | inactive |  | > 100 |  | inactive |  |  | inactive | 
O=C1N/C(=N\c2nc3ccccc3s2)S/C1=C\c1cccc([N+](=O)[O-])c1 | 6 (≈ 15.7 µM) | 6 (≈ 15.7 µM) | 6 (≈ 15.7 µM) | > 100 | 6 (≈ 15.7 µM) | > 100 | inactive | > 100 | 6 (≈ 15.7 µM) | inactive | 12 (≈ 31.4 µM) | 12 (≈ 31.4 µM) | > 100 | inactive | 6 (≈ 15.7 µM) | > 100 | inactive | > 100
O=C1N/C(=N\c2nc3ccccc3s2)S/C1=C\c1ccc(Cl)cc1 | > 100 | > 100 | 12 (≈ 32.3 µM) | > 100 | 6 (≈ 16.1 µM) | > 100 | inactive | > 100 | 12 (≈ 32.3 µM) | inactive | 12 (≈ 32.3 µM) | 12 (≈ 32.3 µM) | 100 (≈ 269 µM) | inactive | 12 (≈ 32.3 µM) | 100 (≈ 269 µM) | inactive | > 100
O=C1N/C(=N/c2nsc3ccccc23)S/C1=C\c1cccc([N+](=O)[O-])c1 | > 100 | > 100 | > 100 | 3 (≈ 7.84 µM) | 1.5 (≈ 3.92 µM) | > 100 | inactive | > 100 | > 100 | inactive | 0.7 (≈ 1.83 µM) | > 100 | > 100 | inactive | > 100 | > 100 | inactive | > 100
O=C1N/C(=N/c2nsc3ccccc23)S/C1=C\c1ccc(Cl)cc1 | > 100 | > 100 | > 100 | > 100 | 6 (≈ 16.1 µM) | > 100 | inactive | > 100 | > 100 | inactive | 0.7 (≈ 1.88 µM) | 3 (≈ 8.07 µM) | > 100 | inactive | > 100 | > 100 | inactive | 50 (≈ 134 µM)
O=C1N/C(=N\c2nc3ccccc3s2)S/C1=C\c1ccccc1[N+](=O)[O-] | > 100 |  |  | > 100 |  |  | inactive |  |  | inactive |  | > 100 |  | inactive |  |  | inactive | 
O=C1N/C(=N/c2nsc3ccccc23)S/C1=C\c1ccccc1Cl | > 100 |  |  | > 100 |  |  | inactive |  |  | inactive |  | > 100 |  | inactive |  |  | inactive | 
O=C1N/C(=N\c2nc3ccccc3s2)S/C1=C\c1cccc(Cl)c1 | 25 (≈ 67.2 µM) | 25 (≈ 67.2 µM) | 6 (≈ 16.1 µM) | > 100 | 6 (≈ 16.1 µM) | > 100 | inactive | > 100 | 12 (≈ 32.3 µM) | inactive | 12 (≈ 32.3 µM) | 12 (≈ 32.3 µM) | > 100 | inactive | 12 (≈ 32.3 µM) | > 100 | inactive | > 100
CC1(C)S[C@@H]2[C@H](NC(=O)[C@H](N)c3ccccc3)C(=O)N2[C@H]1C(=O)O [AMPICILLIN] | 0.07 (≈ 0.2 µM) | 25 (≈ 71.5 µM) | 3 (≈ 8.59 µM) | 0.07 (≈ 0.2 µM) | 50 (≈ 143 µM) | 100 (≈ 286 µM) | inactive | 0.007 (≈ 0.02 µM) | 0.0015 (≈ 0.00429 µM) | inactive | 0.07 (≈ 0.2 µM) | 0.007 (≈ 0.02 µM) | 0.03 (≈ 0.0859 µM) | inactive | 25 (≈ 71.5 µM) | 0.7 (≈ 2 µM) | inactive | 0.03 (≈ 0.0859 µM)
COc1ccc(/C=C2\S/C(=N\c3nsc4ccccc34)NC2=O)cc1 | > 100 |  |  | > 100 |  |  | inactive |  |  | inactive |  | > 100 |  | inactive |  |  | inactive | 
